Data published in ChEMBL document CHEMBL5357024, “MDM2 Antagonist Idasanutlin Reduces HDAC1/2 Abundance and Corepressor Partners but Not HDAC3” (ACS Med Chem Lett, 2024).
The source made the active and inactive calls. No cut-off for these calls is given here.

Legend:
[1] = biological target: Lysine-specific histone demethylase 1A (Homo sapiens) (UniProt O60341); assay: Induction of LSD1 degradation in human HCT-116 cells assessed as reduction in LSD1 abundance by measuring remaining activity at 0.01 uM measured after 24 hrs by Western blot analysis (reference value: 100%); type: cell-based
Summary of the method: (§1)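 HCT116 cells seeded in six-well plates for 24 h, then exposed 24 h to compound (0.01–10 μM) or DMSO in fresh medium. Lysis in Tris-HCl/NaCl/NP-40/Triton X-100 with protease inhibitor. Bradford-normalised 30 μg protein per lane. Quantitative Western blot used specific HDAC1, HDAC2, HDAC3, LSD1 or Sin3a antibodies with IRDye secondaries. Abundance compared with DMSO, n = 2 replicates.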

[2] = biological target: E3 ubiquitin-protein ligase Mdm2/Histone deacetylase 3 (Homo sapiens) (UniProt Q00987+O15379); assay: PROTAC activity at MDM2/HDAC3 in human HCT-116 cells assessed as reduction in HDAC3 abundance by measuring remaining activity at 0.05 uM measured after 24 hrs by Western blot analysis; type: cell-based
Summary of the method: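 HCT116 cells in DMEM with 10% FBS and glutamine/penicillin/streptomycin at 37 °C, 5% CO2. Seeded 4 × 10^5 cells/well, after 24 h treated 24 h with DMSO or compound in fresh medium. Lysed in Tris-HCl/NaCl/NP-40/Triton X-100 buffer with protease inhibitor, Bradford-quantified, 30 μg protein per lane. Quantitative Western blot with specific HDAC1/2/3 antibodies, IRDye secondaries, infrared imaging, versus DMSO. n = 2 replicates.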

HCT-116 = assay: Effect on histone H3 lysine K56 acetylation in human HCT-116 cells assessed as increase in H3K56ac level at 0.1 to 10 uM by Western blot analysis; type: functional, cell-based; settings: dose 0.1-10 µM
Summary of the method: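 HCT116 cells (DMEM, 10% FBS, glutamine/pen/strep, 37 °C, 5% CO2) seeded 24 h, then treated with DMSO or compound in fresh medium. Pellets after lysis were acid-extracted with 0.4 N H2SO4 at 4 °C overnight. Acid histone extract run on 4–12% bis-Tris gels, transferred to nitrocellulose and probed for H3K56ac. IRDye secondaries with infrared imaging.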

[3] = biological target: T1, Paired amphipathic helix protein Sin3a (Homo sapiens) (UniProt Q96ST3); assay: Induction of SIN3A degradation in human HCT-116 cells assessed as reduction in SIN3A abundance by measuring remaining activity at 10 uM measured after 24 hrs by Western blot analysis (reference value: 100%); type: cell-based; summary of the method: as §1
T1 sequence (whole entry): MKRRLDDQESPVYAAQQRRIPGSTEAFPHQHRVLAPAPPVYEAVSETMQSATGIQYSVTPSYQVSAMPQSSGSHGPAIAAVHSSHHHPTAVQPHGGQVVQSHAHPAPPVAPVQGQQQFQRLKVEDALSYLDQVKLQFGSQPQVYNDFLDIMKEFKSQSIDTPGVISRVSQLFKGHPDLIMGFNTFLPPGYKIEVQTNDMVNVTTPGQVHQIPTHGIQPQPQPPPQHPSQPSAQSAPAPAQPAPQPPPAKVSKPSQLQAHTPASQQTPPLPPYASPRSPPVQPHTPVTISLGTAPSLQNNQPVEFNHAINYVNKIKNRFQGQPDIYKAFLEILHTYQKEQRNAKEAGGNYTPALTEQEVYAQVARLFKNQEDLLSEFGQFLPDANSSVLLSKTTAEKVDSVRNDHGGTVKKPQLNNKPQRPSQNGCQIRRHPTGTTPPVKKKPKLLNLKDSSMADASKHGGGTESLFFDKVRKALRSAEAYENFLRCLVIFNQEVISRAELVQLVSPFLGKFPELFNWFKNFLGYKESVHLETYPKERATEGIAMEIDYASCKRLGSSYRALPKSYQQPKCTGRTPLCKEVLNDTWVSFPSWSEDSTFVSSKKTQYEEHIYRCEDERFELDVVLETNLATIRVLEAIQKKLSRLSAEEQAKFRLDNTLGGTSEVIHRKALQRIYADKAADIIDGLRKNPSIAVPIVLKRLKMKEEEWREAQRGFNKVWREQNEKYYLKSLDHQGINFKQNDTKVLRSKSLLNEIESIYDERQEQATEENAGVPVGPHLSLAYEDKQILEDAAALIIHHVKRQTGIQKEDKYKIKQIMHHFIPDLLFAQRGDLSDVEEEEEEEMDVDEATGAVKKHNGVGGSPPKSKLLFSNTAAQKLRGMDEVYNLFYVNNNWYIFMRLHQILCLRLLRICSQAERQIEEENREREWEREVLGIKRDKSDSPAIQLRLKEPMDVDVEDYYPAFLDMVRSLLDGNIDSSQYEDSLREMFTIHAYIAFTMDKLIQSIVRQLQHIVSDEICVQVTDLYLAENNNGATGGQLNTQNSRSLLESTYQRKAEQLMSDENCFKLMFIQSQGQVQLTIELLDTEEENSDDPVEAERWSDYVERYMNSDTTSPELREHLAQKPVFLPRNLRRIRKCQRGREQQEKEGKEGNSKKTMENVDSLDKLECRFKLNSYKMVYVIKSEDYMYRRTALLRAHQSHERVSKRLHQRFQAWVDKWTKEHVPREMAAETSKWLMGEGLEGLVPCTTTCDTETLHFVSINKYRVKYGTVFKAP

[4] = biological target: E3 ubiquitin-protein ligase Mdm2/Histone deacetylase 1 (Homo sapiens) (UniProt Q00987+Q13547); assay: PROTAC activity at MDM2/HDAC1 in human HCT-116 cells assessed as decrease in HDAC1 abundance by measuring remaining activity at 0.025 uM measured after 24 hrs by Western blot analysis (reference value: 100%); type: cell-based; summary of the method: as §1
[5] = biological target: Lysine-specific histone demethylase 1A (Homo sapiens) (UniProt O60341); assay: Induction of LSD1 degradation in human HCT-116 cells assessed as reduction in LSD1 abundance by measuring remaining activity at 2.5 uM measured after 24 hrs by Western blot analysis (reference value: 100%); type: cell-based; summary of the method: as §1

Sequence of E3 ubiquitin-protein ligase Mdm2/Histone deacetylase 1 (Homo sapiens) (Q00987 whole entry, looked up): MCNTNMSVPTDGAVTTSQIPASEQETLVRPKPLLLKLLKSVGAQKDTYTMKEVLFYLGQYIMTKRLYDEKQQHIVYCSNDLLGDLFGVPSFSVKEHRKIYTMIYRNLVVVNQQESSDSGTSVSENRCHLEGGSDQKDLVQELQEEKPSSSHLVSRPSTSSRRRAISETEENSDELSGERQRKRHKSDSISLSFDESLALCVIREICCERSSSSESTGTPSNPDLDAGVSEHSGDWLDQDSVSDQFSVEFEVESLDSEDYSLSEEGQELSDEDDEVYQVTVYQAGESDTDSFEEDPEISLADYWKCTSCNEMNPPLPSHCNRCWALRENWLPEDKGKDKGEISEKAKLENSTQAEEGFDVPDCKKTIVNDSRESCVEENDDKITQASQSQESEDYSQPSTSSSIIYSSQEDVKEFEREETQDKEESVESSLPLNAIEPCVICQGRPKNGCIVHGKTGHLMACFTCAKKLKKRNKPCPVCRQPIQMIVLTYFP
Sequence of E3 ubiquitin-protein ligase Mdm2/Histone deacetylase 1 (Homo sapiens) (Q13547 whole entry, looked up): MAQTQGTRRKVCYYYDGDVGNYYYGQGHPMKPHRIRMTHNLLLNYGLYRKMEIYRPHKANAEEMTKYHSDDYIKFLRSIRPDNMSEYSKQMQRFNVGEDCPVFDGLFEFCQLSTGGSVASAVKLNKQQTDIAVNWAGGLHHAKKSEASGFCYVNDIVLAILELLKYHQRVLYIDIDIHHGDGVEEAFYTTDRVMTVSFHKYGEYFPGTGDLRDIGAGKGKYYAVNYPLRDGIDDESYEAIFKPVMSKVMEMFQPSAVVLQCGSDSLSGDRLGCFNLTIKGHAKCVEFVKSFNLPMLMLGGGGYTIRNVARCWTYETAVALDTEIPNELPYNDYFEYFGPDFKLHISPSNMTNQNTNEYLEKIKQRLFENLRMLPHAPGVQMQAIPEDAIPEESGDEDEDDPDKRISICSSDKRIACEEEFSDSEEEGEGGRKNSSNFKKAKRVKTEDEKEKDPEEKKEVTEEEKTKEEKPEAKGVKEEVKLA
Sequence of E3 ubiquitin-protein ligase Mdm2/Histone deacetylase 3 (Homo sapiens) (O15379 whole entry, looked up): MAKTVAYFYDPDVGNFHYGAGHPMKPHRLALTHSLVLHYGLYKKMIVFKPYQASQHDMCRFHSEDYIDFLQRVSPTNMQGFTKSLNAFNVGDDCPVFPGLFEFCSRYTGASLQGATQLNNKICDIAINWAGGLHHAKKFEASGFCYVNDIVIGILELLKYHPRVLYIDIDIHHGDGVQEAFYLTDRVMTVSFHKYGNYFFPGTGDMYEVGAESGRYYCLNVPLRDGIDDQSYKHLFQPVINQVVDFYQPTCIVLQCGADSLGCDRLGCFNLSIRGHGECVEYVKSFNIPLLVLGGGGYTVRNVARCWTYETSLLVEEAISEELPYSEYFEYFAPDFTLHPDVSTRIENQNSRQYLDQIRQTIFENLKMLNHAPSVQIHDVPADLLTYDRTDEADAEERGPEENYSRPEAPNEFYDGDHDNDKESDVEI
Sequence of E3 ubiquitin-protein ligase Mdm2/Histone deacetylase 3 (Homo sapiens) (Q00987 whole entry, looked up): as the sequence (Q00987 whole entry, looked up) above

SMILES: COc1cc(C(=O)NCCOCCOCCOCCOCCC(=O)Nc2ccc(C(=O)Nc3ccccc3N)cc2)ccc1NC(=O)[C@@H]1N[C@@H](CC(C)(C)C)[C@](C#N)(c2ccc(Cl)cc2F)[C@H]1c1cccc(Cl)c1F
- Activity [1]: 104%
- Activity [2]: 105%
- Activity (HCT-116): inactive
- Activity [3]: 45%
- Activity [4]: 94%
- Activity [5]: 73%
